In data set [1] the test system is HepG2. The experiment in a line: Antioxidant activity in human HepG2 cells assessed as decrease in FFA-induced oxidatively stress by measuring NO production using DAF-2 by H2DCFDA dye based fluorescence assay relative to control. The format is functional. On the set-up: concentration or dose not given beside the values. The method, boiled down:
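Palmitate (100 µmol/L)-BSA stressed HepG2 with glycomimetics 1 µmol/L (3 h co-treatment or 12 h pretreatment). For NO: L-arginine 100 µmol/L for 5 min at 37 °C, DAF-2 0.1 µmol/L for 2 min, then A23187 for 30 min; ex 485/em 540 nm, autofluorescence subtracted. L-NAME 100 µmol/L in some runs. ROS: CM-H2DCFDA 10 µmol/L, 30 min, 37 °C, ex 490/em 540 nm.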

Data set [2] in a line: Metabolic stability in rat liver microsomes assessed as half life at 3 uM measured up to 45 mins in presence of NADPH by LC-MS/MS analysis. The format is ADME, Microsome. In outline:
(§1)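 Pooled liver microsomes 0.5 mg/mL protein in 0.1 M phosphate pH 7.4 with compound 3 µM (0.25% DMSO), prewarmed at 37 °C. Started with NADPH 1 mM; sampled at 0, 5, 15, 30, 45 min into methanol. Minus-NADPH control at 45 min; single incubations. t½ = 0.693/k; CLint = V×0.693/t½ in µL/min/mg protein.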

For data set [3], the system named is HepG2. Kind of data set: Antioxidant activity in human HepG2 cells assessed as decrease in FFA-induced ROS production after 24 hrs by ethidium/DAPI based fluorescence assay relative to control. The format is functional. In outline: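 Cells in serum-free DMEM with 2% fatty-acid-free BSA or palmitate-BSA (100 µmol/L) plus glycomimetics (1 or 10 µmol/L) for 24 h. Then 10 µmol/L dihydroethidium in Hepes-buffered solution for 30 min, DAPI 0.3 µmol/L counterstain. Fluorescence microscopy with constant imaging settings; ROS taken as ethidium/DAPI fluorescence ratio.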

The target of data set [4] is T1, Nitric oxide synthase 3 (Homo sapiens) (UniProt P29474).
T1 sequence (whole entry): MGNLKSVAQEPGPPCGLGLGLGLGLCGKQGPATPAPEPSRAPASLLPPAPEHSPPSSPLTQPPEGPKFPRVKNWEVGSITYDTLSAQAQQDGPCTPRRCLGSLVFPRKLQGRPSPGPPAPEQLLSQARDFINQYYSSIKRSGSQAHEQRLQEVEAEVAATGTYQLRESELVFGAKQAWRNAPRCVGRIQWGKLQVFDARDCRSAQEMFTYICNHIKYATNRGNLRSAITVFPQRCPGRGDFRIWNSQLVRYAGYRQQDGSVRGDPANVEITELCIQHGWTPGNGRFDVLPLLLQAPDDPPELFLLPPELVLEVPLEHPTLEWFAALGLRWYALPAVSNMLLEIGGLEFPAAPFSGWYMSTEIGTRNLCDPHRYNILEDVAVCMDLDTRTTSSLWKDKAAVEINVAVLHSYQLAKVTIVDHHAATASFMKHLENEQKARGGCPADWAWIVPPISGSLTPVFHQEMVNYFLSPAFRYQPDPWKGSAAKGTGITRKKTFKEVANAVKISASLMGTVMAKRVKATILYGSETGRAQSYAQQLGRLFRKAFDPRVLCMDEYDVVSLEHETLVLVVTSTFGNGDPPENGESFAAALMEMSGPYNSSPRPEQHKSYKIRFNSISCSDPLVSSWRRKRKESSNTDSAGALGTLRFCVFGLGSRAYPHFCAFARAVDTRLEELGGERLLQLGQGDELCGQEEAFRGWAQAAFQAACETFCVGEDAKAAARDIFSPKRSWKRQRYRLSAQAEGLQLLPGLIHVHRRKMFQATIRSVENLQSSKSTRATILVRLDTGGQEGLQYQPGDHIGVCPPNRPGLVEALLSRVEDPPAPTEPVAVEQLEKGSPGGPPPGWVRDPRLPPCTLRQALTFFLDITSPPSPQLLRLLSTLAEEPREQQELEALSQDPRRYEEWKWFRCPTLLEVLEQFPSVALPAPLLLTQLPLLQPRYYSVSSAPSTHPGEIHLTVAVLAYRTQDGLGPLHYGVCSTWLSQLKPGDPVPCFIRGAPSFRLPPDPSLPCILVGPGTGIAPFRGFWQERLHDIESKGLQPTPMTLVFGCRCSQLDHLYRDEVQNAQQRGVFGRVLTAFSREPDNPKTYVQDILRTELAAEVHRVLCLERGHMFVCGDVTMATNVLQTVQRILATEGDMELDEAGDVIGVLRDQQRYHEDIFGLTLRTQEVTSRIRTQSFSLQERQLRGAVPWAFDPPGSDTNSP
Kind of data set: Induction of eNOS phosphorylation in FFA-induced oxidatively stress human HepG2 cells by Western blot analysis relative to control. On the set-up: concentration or dose not given beside the values. The method, boiled down: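 HepG2 stressed with palmitate 100 µmol/L-BSA plus glycomimetics 1 µmol/L. Lysed in RIPA, 30 µg protein by SDS-PAGE onto PVDF. Blocked 1 h in 5% milk/TBS-T; rabbit anti-phospho-eNOS overnight at 4 °C, HRP secondary 1 h at RT, ECL detection. Signal quantified by densitometry.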
In general terms: A western blot detects proteins with antibodies after separation by electrophoresis.

A short description of data set [5]: Metabolic stability in mouse liver microsomes assessed as half life at 3 uM measured up to 45 mins in presence of NADPH by LC-MS/MS analysis. The format is ADME, Microsome. In outline: as §1
A general note: Microsomes from liver hold many membrane-bound enzymes, among them those of drug oxidation.

A short description of data set [6]: Metabolic stability in mouse liver microsomes assessed as intrinsic clearance at 3 uM measured up to 45 mins in presence of NADPH by LC-MS/MS analysis. The format is ADME, Microsome. The following applies: read-out: CLH. The method, boiled down: as §1
The test system of data set [7] is HepG2. The experiment in a line: Cytotoxicity against human HepG2 cells assessed as reduction in cell viability incubated for 72 hrs by MTT assay. The format is cell-based. The following applies: hepg2, 72 h. The method, boiled down: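 HepG2 plated 24 h before dosing. Compound at 8 concentrations in triplicate, serially diluted in 0.5% DMSO growth medium, for 72 h. MTT loaded 1 h before end; solubilised in DMSO, read at 570 nm. Significance limits come from vehicle wells. Minimum effective concentration taken from the lowest concentration exceeding significance; AC50 fitted when dose-response is clear.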
(Formazan colour is commonly taken as a measure of viable cells.)

The nature of data set [8]: Kinetic solubility of compound in PBS at pH 7.4 incubated for 2 hrs by turbidometric analysis. The format is physicochemical. The following applies: read-out: Kinetic_solubility. The method, boiled down: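 DMSO solutions diluted 1 in 100 into 0.01 M PBS pH 7.4 (final 1% DMSO) to give 1–100 µM; 7 replicate wells. Incubated 2 h at 37 °C, absorbance read at 620 nm. Solubility estimated as the concentration raising absorbance above vehicle.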

A short description of data set [9]: Chemical stability of compound. The format is physicochemical.
The test system of data set [10] is HepG2. The experiment in a line: Antioxidant activity in human HepG2 cells assessed as decrease in FFA-induced NADPH oxidase activity by lucigenin-enhanced chemiluminescence based scintillation counting method relative to control. The format is functional. In outline:
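HepG2 cells given FFA-BSA (palmitate 100 µmol/L) with glycomimetics 1 µmol/L for 3 h, or 12 h pretreatment then 3 h palmitate. Homogenized in 20 mmol/L H2KPO4/1 mmol/L EDTA with protease inhibitors. 50 µg protein with NADPH 100 µmol/L and lucigenin 5 µmol/L; luminescence over 200 s. Basal activity subtracted; expressed as RLU/min/µg protein.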

A short description of data set [11]: Metabolic stability in rat liver microsomes assessed as intrinsic clearance at 3 uM measured up to 45 mins in presence of NADPH by LC-MS/MS analysis. The format is ADME, Microsome. The following applies: read-out: CLH. In outline: as §1
The test system of another data set is HepG2 (Homo sapiens). The experiment in a line: Cytotoxicity against HepG2 cells assessed as reduction in cell viability incubated for 72 hrs by MTT assay. The note with it: hepg2, 72 h.
In data set [12] the target is Voltage-gated inwardly rectifying potassium channel KCNH2 (Homo sapiens, UniProt Q12809). The experiment in a line: Inhibition of recombinant human ERG expressed in CHO cells at -80 mV holding potential by automated patch clamp method. The format is cell-based. The method, boiled down:
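hERG-CHO cells on automated IonWorks patch clamp at room temperature. Extracellular DPBS pH 7.2, HEPES-buffered intracellular solution, amphotericin B perforation. Compounds typically at 0.008–25 µM (5-fold steps, final DMSO 0.25%), 300 s exposure, 4 replicate wells. Response is post/pre current ×100; IC50 from Hill fit.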

Each structure is given as a SMILES string. Where only a bound is given, the exact number is not on record here.

Broadly, the half-life is the time needed for the level to fall by half in the phase considered. As usually defined, the IC50 is the concentration needed to halve the response being measured.

Sequence of Voltage-gated inwardly rectifying potassium channel KCNH2 (Q12809 whole entry): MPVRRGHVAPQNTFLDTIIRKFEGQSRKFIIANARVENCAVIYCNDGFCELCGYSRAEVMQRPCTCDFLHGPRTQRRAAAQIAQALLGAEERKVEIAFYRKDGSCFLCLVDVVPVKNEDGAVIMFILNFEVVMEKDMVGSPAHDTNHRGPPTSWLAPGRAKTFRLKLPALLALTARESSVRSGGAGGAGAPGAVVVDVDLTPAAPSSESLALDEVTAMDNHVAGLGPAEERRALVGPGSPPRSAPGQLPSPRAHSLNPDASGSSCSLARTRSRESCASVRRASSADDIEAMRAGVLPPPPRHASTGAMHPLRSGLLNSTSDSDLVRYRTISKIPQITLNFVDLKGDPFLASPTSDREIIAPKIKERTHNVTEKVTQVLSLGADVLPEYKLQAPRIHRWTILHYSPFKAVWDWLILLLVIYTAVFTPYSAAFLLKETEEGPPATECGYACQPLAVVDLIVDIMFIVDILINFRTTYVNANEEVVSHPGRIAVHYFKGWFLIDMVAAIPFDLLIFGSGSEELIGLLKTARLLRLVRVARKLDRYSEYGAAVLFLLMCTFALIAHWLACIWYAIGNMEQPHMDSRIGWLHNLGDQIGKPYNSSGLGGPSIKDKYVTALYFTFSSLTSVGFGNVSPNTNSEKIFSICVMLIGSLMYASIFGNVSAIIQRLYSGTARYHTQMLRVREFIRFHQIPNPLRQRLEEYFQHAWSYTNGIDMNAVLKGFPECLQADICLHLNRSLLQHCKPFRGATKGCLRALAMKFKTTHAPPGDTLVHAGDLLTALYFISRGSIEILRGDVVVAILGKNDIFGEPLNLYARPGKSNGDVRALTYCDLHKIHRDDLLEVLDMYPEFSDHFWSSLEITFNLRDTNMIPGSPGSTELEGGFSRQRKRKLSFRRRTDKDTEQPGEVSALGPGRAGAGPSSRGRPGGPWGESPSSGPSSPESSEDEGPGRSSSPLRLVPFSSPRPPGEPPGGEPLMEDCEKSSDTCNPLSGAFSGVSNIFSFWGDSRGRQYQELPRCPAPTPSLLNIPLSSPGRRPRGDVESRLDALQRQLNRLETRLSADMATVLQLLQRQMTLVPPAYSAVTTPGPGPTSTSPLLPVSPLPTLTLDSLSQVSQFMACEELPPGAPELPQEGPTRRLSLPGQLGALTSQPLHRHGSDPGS

On to `COC(=O)c1cc(OC[C@@H](COS(=O)(=O)[O-])OS(=O)(=O)[O-])ccc1OC[C@H](COS(=O)(=O)[O-])OS(=O)(=O)[O-].[Na+].[Na+].[Na+].[Na+]`, for which the Activity in the data set with HepG2 [1] was 110%; in data set [4], 342%; in the data set with HepG2 [7], “Non-Toxic”; in the data set with HepG2 (Homo sapiens), “Non-Toxic”. Further, the half-life at 3 µM in data set [2] came out at 2.42 h; in data set [5], 30.7 h. Also, the figures for the “inhibition (INH)” value in the data set on HepG2 [3] and in the data set on HepG2 [10] were 28% and 29%, respectively. Also, the microsomal CLint at 3 µM was 0.755 µL/min/mg in [6] and 9.56 µL/min/mg in data set [11]. In addition, in data set [8], the solubility kinetic at 2 h was greater than 100 µM. Moreover, in [9], the Stabilty result was “Stable”.
With `COC(=O)c1cc(OC[C@H](COS(=O)(=O)[O-])OS(=O)(=O)[O-])ccc1OCCCCOS(=O)(=O)[O-].[Na+].[Na+].[Na+]`, the Activity in the data set on HepG2 [1] is 52%; in [4] it was 613%; in the data set on HepG2 [7], “Non-Toxic”; in the data set with HepG2 (Homo sapiens), “Non-Toxic”. Further, the “inhibition (INH)” value is reported as 23% in the data set with HepG2 [3] and 31% with HepG2 [10]. Besides, the Stabilty result in data set [9] is given as “Stable”.
For the compound `COC(=O)c1cc(OC[C@H](COS(=O)(=O)[O-])OS(=O)(=O)[O-])ccc1OC[C@@H](COS(=O)(=O)[O-])OS(=O)(=O)[O-].[Na+].[Na+].[Na+].[Na+]`, the Activity in the data set on HepG2 [1] is 62%; in data set [4], 318%; in the data set with HepG2 [7], “Non-Toxic”; in the data set with HepG2 (Homo sapiens) it was “Non-Toxic”. Further, the half-life at 3 µM in data set [2] is 35.7 h; in [5] it was 8.03 h. Moreover, the “inhibition (INH)” value in the data set on HepG2 [3] was determined as 29%; with HepG2 [10], 31%. Also, the microsomal CLint at 3 µM came to 2.88 µL/min/mg in data set [6] and 0.649 µL/min/mg in [11]. Also, the solubility kinetic at 2 h in data set [8] was greater than 100 µM. Besides, the Stabilty result in data set [9] is reported as “Stable”. Moreover, the half-inhibitory concentration (IC50) in data set [12] was greater than 25 µM.
On to `O=C([O-])c1cc(OC[C@H](O)CO)ccc1OC[C@@H](O)CO.[Na+]` (mixture of isomers), for which the Activity with HepG2 [1] is 41%; in [4] it was 312%. Moreover, the figures for the “inhibition (INH)” value in the data set on HepG2 [3] and in the data set on HepG2 [10] were 23% and 21%, respectively.
For `COC(=O)c1cc(OC[C@@H](COS(=O)(=O)[O-])OS(=O)(=O)[O-])ccc1OCCCCOS(=O)(=O)[O-].[Na+].[Na+].[Na+]`, the Activity in the data set with HepG2 [1] was 63%; in [4], 397%; in the data set on HepG2 [7], “Non-Toxic”; with HepG2 (Homo sapiens) it was “Non-Toxic”. Further, the “inhibition (INH)” value is reported as 39% in the data set with HepG2 [3] and 27% in the data set on HepG2 [10]. In addition, in data set [9], the Stabilty result is given as “Stable”.
With `COC(=O)c1cc(OC[C@H](O)CO)ccc1OC[C@@H](O)CO` (mixture of isomers), the Activity is 46% in the data set with HepG2 [1] and 286% in data set [4]. Further, the results for the “inhibition (INH)” value in the data set on HepG2 [3] and in the data set with HepG2 [10] were 36% and 26%, respectively.
For the compound `O=C([O-])c1cc(OC[C@@H](O)CO)ccc1OC[C@H](O)CO.[Na+]` (mixture of isomers), the Activity is 52% with HepG2 [1] and 294% in [4]. The “inhibition (INH)” value in the data set on HepG2 [3] was 19%; in the data set on HepG2 [10], 27%.

These data come from ChEMBL document CHEMBL4732020, “The modulatory role of sulfated and non-sulfated small molecule heparan sulfate-glycomimetics in endothelial dysfunction: absolute structural clarification, molecular docking and simulated dynamics, SAR analyses and ADMET studies” (RSC Med Chem, 2021).
